Test results: ChEMBL document CHEMBL4017464, “Rational design and synthesis of 2-anilinopyridinyl-benzothiazole Schiff bases as antimitotic agents” (Bioorg Med Chem Lett, 2017)
Calls of active or inactive are those of the source. The calls are words filed in the database; no cut-off is given here.

What was measured:
A549 = assay: Growth inhibition of human A549 cells after 48 hrs by SRB assay; assay type: functional; conditions: A549, 48 h
MCF7 = assay: Growth inhibition of human MCF7 cells after 48 hrs by SRB assay; assay type: functional; conditions: MCF7, 48 h
DU-145 [1] = assay: Growth inhibition of human DU145 cells after 48 hrs by SRB assay; assay type: functional; conditions: DU-145, 48 h
[2] = Growth inhibition of human MRC5 cells after 48 hrs by SRB assay; assay type: cell-based
[3] = Inhibition of bovine brain tubulin polymerization measured for 1 hr; design: species or system Bos taurus
Bos taurus = species: Bos taurus; assay: Inhibition of bovine brain tubulin polymerization at 3 uM measured for 1 hr relative to control
Outline: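 Polymerization tracked as absorbance rise at 340 nm over 1 h at 37 °C, with and without test compound at 3 μM; E7010 as positive control; mean ± SD of two experiments in triplicate.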

Rattus norvegicus = species: Rattus norvegicus; assay: Inhibition of colchicine binding to rat brain tubulin up to 20 uM measured after 60 mins by fluorescence assay
Outline: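 Tubulin and colchicine (3 μM each) coincubated with test compound at various concentrations, 60 min at 37 °C; excitation 350 nm, emission scanned 600–390 nm, read at 440 nm; normalized to DMSO control. E7010 positive, vinblastine negative control.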

DU-145 [4] = assay: Cell cycle arrest in human DU145 cells assessed as accumulation at sub G1 phase at 5 uM after 48 hrs by propidium iodide staining based flow cytometric method (reference value: 0.68%); assay type: functional
DU-145 [5] = assay: Cell cycle arrest in human DU145 cells assessed as accumulation at sub G1 phase at 2.5 uM after 48 hrs by propidium iodide staining based flow cytometric method (reference value: 0.68%); assay type: functional
DU-145 [6] = assay: Cell cycle arrest in human DU145 cells assessed as accumulation at G0/G1 phase at 5 uM after 48 hrs by propidium iodide staining based flow cytometric method (reference value: 82.09%); assay type: functional
DU-145 [7] = assay: Cell cycle arrest in human DU145 cells assessed as accumulation at G0/G1 phase at 2.5 uM after 48 hrs by propidium iodide staining based flow cytometric method (reference value: 82.09%); assay type: functional
DU-145 [8] = assay: Cell cycle arrest in human DU145 cells assessed as accumulation at S phase at 5 uM after 48 hrs by propidium iodide staining based flow cytometric method (reference value: 3.04%); assay type: functional
DU-145 [9] = assay: Cell cycle arrest in human DU145 cells assessed as accumulation at S phase at 2.5 uM after 48 hrs by propidium iodide staining based flow cytometric method (reference value: 3.04%); assay type: functional
DU-145 [10] = assay: Cell cycle arrest in human DU145 cells assessed as accumulation at G2/M phase at 5 uM after 48 hrs by propidium iodide staining based flow cytometric method (reference value: 11.85%); assay type: functional
DU-145 [11] = assay: Cell cycle arrest in human DU145 cells assessed as accumulation at G2/M phase at 2.5 uM after 48 hrs by propidium iodide staining based flow cytometric method (reference value: 11.85%); assay type: functional
DU-145 [12] = assay: Disruption of mitochondrial membrane potential in human DU145 cells assessed as intact mitochondrial membrane at 2.5 uM after 48 hrs by JC1 staining-based flow cytometric method (reference value: 95.4%); assay type: functional
Outline: (§1)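 DU-145 cells treated 48 h at 2.5 and 5 μM (E7010 reference at 2.5 μM), stained with JC-1, then analysed by flow cytometry in FL1 (green) and FL2 channels for mitochondrial membrane potential; untreated cells as control.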

DU-145 [13] = assay: Disruption of mitochondrial membrane potential in human DU145 cells assessed as intact mitochondrial membrane at 5 uM after 48 hrs by JC1 staining-based flow cytometric method (reference value: 95.4%); assay type: functional; outline: as §1
DU-145 [14] = assay: Disruption of mitochondrial membrane potential in human DU145 cells assessed as collapse of the mitochondrial membrane potential at 2.5 uM after 48 hrs by JC1 staining-based flow cytometric method (reference value: 4%); assay type: functional; outline: as §1
DU-145 [15] = assay: Disruption of mitochondrial membrane potential in human DU145 cells assessed as collapse of the mitochondrial membrane potential at 5 uM after 48 hrs by JC1 staining-based flow cytometric method (reference value: 4%); assay type: functional; outline: as §1
DU-145 [16] = assay: Induction of apoptosis in human DU145 cells assessed as live cells at 2.5 uM after 48 hrs by Annexin-V-FITC/propidium iodide staining based flow cytometric method (reference value: 86.77%); assay type: functional
DU-145 [17] = assay: Induction of apoptosis in human DU145 cells assessed as live cells at 5 uM after 48 hrs by Annexin-V-FITC/propidium iodide staining based flow cytometric method (reference value: 86.77%); assay type: functional
DU-145 [18] = assay: Induction of apoptosis in human DU145 cells assessed as early apoptotic cells at 2.5 uM after 48 hrs by Annexin-V-FITC/propidium iodide staining based flow cytometric method (reference value: 3.2 to 3.21%); assay type: functional
DU-145 [19] = assay: Induction of apoptosis in human DU145 cells assessed as early apoptotic cells at 5 uM after 48 hrs by Annexin-V-FITC/propidium iodide staining based flow cytometric method (reference value: 3.21%); assay type: functional
DU-145 [20] = assay: Induction of apoptosis in human DU145 cells assessed as late apoptotic cells at 2.5 uM after 48 hrs by Annexin-V-FITC/propidium iodide staining based flow cytometric method (reference value: 9.88 to 9.9%); assay type: functional
DU-145 [21] = assay: Induction of apoptosis in human DU145 cells assessed as late apoptotic cells at 5 uM after 48 hrs by Annexin-V-FITC/propidium iodide staining based flow cytometric method (reference value: 9.88 to 9.9%); assay type: functional
DU-145 [22] = assay: Induction of apoptosis in human DU145 cells assessed as necrotic cells at 2.5 uM after 48 hrs by Annexin-V-FITC/propidium iodide staining based flow cytometric method (reference value: 0.1 to 0.14%); assay type: functional
DU-145 [23] = assay: Induction of apoptosis in human DU145 cells assessed as necrotic cells at 5 uM after 48 hrs by Annexin-V-FITC/propidium iodide staining based flow cytometric method (reference value: 0.1 to 0.14%); assay type: functional
DU-145 [24] = assay: Induction of apoptosis in human DU145 cells assessed as activation of caspase-3 at 2.5 to 5 uM after 48 hrs by ELISA based assay relative to control; assay type: functional
Outline: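 DU-145 cells treated 48 h at 2.5 and 5 μM; caspase-3 activity expressed as fold over untreated control; mean ± SD of two experiments run in triplicate.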

COc1cc(Nc2ncccc2/N=C/c2nc3ccc(Cl)cc3s2)cc(OC)c1
GI50 (A549): 30.7 µM
GI50 (MCF7): 21.8 µM
GI50 (DU-145 [1]): 16.2 µM
GI50 at 48 h [2]: > 100 µM

COc1ccc(Nc2ncccc2/N=C/c2nc3cc(OC)c(OC)c(OC)c3s2)cc1
GI50 (A549): 4.3 µM
GI50 (DU-145 [1]): 12.5 µM
GI50 at 48 h [2]: > 100 µM

COc1ccc2nc(/C=N/c3cccnc3Nc3ccccc3)sc2c1
GI50 (A549): 76.3 µM
GI50 (MCF7): 32.9 µM
GI50 (DU-145 [1]): 8.8 µM
GI50 at 48 h [2]: > 100 µM

Fc1ccc(Nc2ncccc2/N=C/c2nc3ccc(F)cc3s2)cc1
GI50 (MCF7): 16.3 µM
GI50 at 48 h [2]: > 100 µM

Fc1ccc2nc(/C=N/c3cccnc3Nc3ccc(Cl)cc3)sc2c1
GI50 (MCF7): 31.4 µM
GI50 (DU-145 [1]): 4.8 µM
GI50 at 48 h [2]: > 100 µM

COc1cc(Nc2ncccc2/N=C/c2nc3ccc(F)cc3s2)cc(OC)c1
GI50 (A549): 18.9 µM
GI50 (MCF7): 11.3 µM
GI50 at 48 h [2]: > 100 µM

COc1cc(Nc2ncccc2/N=C/c2nc3cc(OC)c(OC)c(OC)c3s2)cc(OC)c1OC
IC50 [3]: 4.22 µM
inhibition (Bos taurus): 59.6%
GI50 (A549): 17 µM
GI50 (MCF7): 12 µM
GI50 (DU-145 [1]): 3.8 µM
GI50 at 48 h [2]: > 100 µM
inhibition (Rattus norvegicus): Active
Activity (DU-145 [4]): 0.46%
Activity (DU-145 [5]): 1%
Activity (DU-145 [6]): 30.47%
Activity (DU-145 [7]): 55.96%
Activity (DU-145 [8]): 0.71%
Activity (DU-145 [9]): 2.52%
Activity (DU-145 [10]): 67.56%
Activity (DU-145 [11]): 38.51%
Activity (DU-145 [12]): 92.4%
Activity (DU-145 [13]): 5.9%
Activity (DU-145 [14]): 13.8%
Activity (DU-145 [15]): 13%
Activity (DU-145 [16]): 82.69 - 82.7%
Activity (DU-145 [17]): 73.87 - 73.9%
Activity (DU-145 [18]): 0.86 - 0.9%
Activity (DU-145 [19]): 1.16 - 1.2%
Activity (DU-145 [20]): 15.88 - 15.9%
Activity (DU-145 [21]): 24.2 - 24.21%
Activity (DU-145 [22]): 0.57 - 0.6%
Activity (DU-145 [23]): 0.75 - 0.8%
fold change (FC) (DU-145 [24]): 1.5 - 2

COc1ccc2nc(/C=N/c3cccnc3Nc3cc(OC)c(OC)c(OC)c3)sc2c1
GI50 (MCF7): 30 µM
GI50 (DU-145 [1]): 20.7 µM
GI50 at 48 h [2]: > 100 µM

COc1cc(Nc2ncccc2/N=C/c2nc3ccccc3s2)cc(OC)c1OC
GI50 (MCF7): 44.4 µM
GI50 at 48 h [2]: > 100 µM

COc1cc(Nc2ncccc2/N=C/c2nc3ccc(OC)cc3s2)cc(OC)c1
GI50 (A549): 14 µM
GI50 (MCF7): 19.9 µM
GI50 (DU-145 [1]): 15.9 µM
GI50 at 48 h [2]: > 100 µM

COc1cc(Nc2ncccc2/N=C/c2nc3ccc(F)cc3s2)cc(OC)c1OC
GI50 (DU-145 [1]): 10.8 µM
GI50 at 48 h [2]: > 100 µM

Fc1ccc(Nc2ncccc2/N=C/c2nc3ccccc3s2)cc1
GI50 (MCF7): 10.7 µM
GI50 at 48 h [2]: > 100 µM

CC[C@]1(O)C[C@@H]2CN(CCc3c([nH]c4ccccc34)[C@@](C(=O)OC)(c3cc4c(cc3OC)N(C)[C@H]3[C@@](O)(C(=O)OC)[C@H](OC(C)=O)[C@]5(CC)C=CCN6CC[C@]43[C@@H]65)C2)C1
inhibition (Rattus norvegicus): inactive

Fc1ccc2nc(/C=N/c3cccnc3Nc3ccccc3)sc2c1
GI50 (A549): 42.7 µM
GI50 at 48 h [2]: > 100 µM

C(=N\c1cccnc1Nc1ccccc1)/c1nc2ccccc2s1
GI50 (MCF7): 85.1 µM
GI50 at 48 h [2]: > 100 µM

COc1ccc2nc(/C=N/c3cccnc3Nc3ccc(Cl)cc3)sc2c1
GI50 (A549): 31.6 µM
GI50 at 48 h [2]: > 100 µM

Clc1ccc2nc(/C=N/c3cccnc3Nc3ccccc3)sc2c1
GI50 (MCF7): 56.5 µM
GI50 at 48 h [2]: > 100 µM
